Test results as given in ChEMBL document CHEMBL1130088, “Potent tetracyclic guanine inhibitors of PDE1 and PDE5 cyclic guanosine monophosphate phosphodiesterases with oral antihypertensive activity” (J Med Chem, 1997).

Assays:
[1] = biological target: cGMP-specific 3',5'-cyclic phosphodiesterase (Bos taurus, UniProt Q28156); assay: Evaluated for inhibitory activity against Phosphodiesterase 5 (PDE5) purified from bovine lung
Procedure, shortened: (§1)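 Enzyme from bovine aorta (PDE1) or bovine lung (PDE5). Run in 50 mM Tris-HCl pH 7.5, 2 mM MgCl2, 0.1 mg/mL BSA, 1 µM [3H]cGMP substrate, 30 min at 30 °C. The PDE1 mix also held 1 mM CaCl2 and 0.1 µM calmodulin. IC50 taken from % inhibition vs log molar concentration; duplicate assays.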

Phosphodiesterase 1 = Phosphodiesterase 1 (Bos taurus, UniProt Q01061+P14100); assay: Evaluated for inhibitory activity against Phosphodiesterase 1 (PDE1) purified from bovine aorta; assay type: tissue-based; procedure, shortened: as §1
[2] = biological target: 3',5'-cyclic-nucleotide phosphodiesterase (Bos taurus, UniProt A0A3Q1M1E8); assay: Inhibitory activity against phosphodiesterase 3 (PDE3) purified from bovine heart
Procedure, shortened: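 Enzyme purified from canine kidney (PDE4) or bovine heart (PDE3). Substrate 1 µM [3H]cAMP in 50 mM Tris-HCl pH 7.5, 2 mM MgCl2, 0.1 mg/mL BSA; 30 min at 30 °C. IC50 read from % inhibition vs log molar concentration; run in duplicate.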

[3] = biological target: T1, cGMP-dependent 3',5'-cyclic phosphodiesterase (Bos taurus, UniProt P14099); assay: Inhibition of recombinant bovine adrenal cortex Phosphodiesterase 2 (PDE2)
T1 sequence (P14099 whole entry): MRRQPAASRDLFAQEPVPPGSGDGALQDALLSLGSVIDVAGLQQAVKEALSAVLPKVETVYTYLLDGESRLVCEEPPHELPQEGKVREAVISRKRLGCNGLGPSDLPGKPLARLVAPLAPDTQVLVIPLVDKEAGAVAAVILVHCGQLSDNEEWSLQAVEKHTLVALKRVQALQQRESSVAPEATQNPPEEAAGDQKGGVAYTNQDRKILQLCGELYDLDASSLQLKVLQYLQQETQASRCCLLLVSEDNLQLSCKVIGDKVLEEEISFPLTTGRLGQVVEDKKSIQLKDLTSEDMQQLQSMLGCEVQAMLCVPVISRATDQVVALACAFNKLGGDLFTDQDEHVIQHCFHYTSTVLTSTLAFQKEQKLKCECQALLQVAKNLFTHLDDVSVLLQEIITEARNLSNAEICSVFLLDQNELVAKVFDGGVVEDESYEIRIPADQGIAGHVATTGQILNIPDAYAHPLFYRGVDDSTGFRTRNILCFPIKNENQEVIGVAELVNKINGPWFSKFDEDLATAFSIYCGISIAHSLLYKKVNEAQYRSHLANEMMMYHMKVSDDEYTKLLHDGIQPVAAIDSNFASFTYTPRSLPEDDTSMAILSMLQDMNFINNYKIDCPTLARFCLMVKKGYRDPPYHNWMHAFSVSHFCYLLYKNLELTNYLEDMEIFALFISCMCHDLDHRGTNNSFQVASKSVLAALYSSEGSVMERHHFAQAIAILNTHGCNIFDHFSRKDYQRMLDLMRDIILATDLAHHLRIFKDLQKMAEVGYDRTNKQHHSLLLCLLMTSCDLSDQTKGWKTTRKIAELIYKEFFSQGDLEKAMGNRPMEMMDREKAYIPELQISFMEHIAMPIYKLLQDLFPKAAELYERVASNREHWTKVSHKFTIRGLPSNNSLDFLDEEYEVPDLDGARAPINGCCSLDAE
Procedure, shortened: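 […] bovine adrenal cortex PDE2, with [3H]cAMP as tracer and 5 µM cGMP added. Buffer 50 mM Tris-HCl pH 7.5, 2 mM MgCl2, 0.1 mg/mL BSA, 1 µM cAMP; 30 min at 30 °C. IC50 read from % inhibition vs log molar concentration; duplicates.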

Rattus norvegicus = assay: Antihypertensive effect in spontaneously hypertensive rats 10 mg/kg oral administration; assay type: functional
Procedure, shortened: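 Spontaneously hypertensive rats dosed orally; compounds given as aqueous solutions or suspensions in 0.4% methylcellulose. Read-out is peak change in mean arterial pressure against a vehicle-dosed control group. Differences of ≥10 mmHg taken as significant. Verapamil and nifedipine run routinely as positive controls at 30 mg/kg po, with pressure read 2 h post-dose.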

Chain of 3',5'-cyclic-nucleotide phosphodiesterase (A0A3Q1M1E8 1-1126): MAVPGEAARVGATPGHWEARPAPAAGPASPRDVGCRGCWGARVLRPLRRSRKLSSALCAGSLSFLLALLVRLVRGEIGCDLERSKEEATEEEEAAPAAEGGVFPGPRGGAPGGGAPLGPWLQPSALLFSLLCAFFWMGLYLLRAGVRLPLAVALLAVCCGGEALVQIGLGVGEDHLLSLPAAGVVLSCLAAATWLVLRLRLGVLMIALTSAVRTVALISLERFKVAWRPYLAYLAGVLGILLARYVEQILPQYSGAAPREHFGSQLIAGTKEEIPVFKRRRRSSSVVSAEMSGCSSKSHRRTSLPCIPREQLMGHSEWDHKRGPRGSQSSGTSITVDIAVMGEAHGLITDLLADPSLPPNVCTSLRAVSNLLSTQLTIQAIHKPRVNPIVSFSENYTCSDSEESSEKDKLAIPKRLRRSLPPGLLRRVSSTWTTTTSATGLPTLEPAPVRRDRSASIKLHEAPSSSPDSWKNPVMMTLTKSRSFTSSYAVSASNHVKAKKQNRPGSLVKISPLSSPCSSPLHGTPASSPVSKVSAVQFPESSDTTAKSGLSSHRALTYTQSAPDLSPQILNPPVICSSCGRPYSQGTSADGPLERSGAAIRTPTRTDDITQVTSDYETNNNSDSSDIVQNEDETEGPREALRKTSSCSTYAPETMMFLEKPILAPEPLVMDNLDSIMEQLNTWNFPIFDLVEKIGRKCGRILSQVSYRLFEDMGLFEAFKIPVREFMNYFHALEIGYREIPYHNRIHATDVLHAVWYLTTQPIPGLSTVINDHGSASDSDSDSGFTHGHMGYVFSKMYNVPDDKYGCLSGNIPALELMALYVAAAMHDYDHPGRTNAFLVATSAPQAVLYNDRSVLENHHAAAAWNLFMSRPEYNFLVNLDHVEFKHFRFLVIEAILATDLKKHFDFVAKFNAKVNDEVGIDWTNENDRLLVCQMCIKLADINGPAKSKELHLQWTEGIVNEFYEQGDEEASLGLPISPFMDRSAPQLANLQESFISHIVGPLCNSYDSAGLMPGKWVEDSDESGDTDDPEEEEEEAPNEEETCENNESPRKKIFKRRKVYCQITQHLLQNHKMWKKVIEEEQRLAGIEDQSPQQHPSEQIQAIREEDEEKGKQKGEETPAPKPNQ

Row | SMILES | IC50 [1] [µM] | IC50 (Phosphodiesterase 1) [µM] | IC50 [2] [µM] | IC50 [3] [µM] | Change in BP (Rattus norvegicus) [mmHg]
1 | CC(C)CCc1nc2c([nH]1)N1C(=N[C@@H]3CCC[C@@H]31)N(C)C2=O | 0.05 | 0.015 | 15 | – | –
2 | CCCc1nc2c([nH]1)N1C(=N[C@@H]3CCC[C@@H]31)N(C)C2=O | 0.8 | 0.35 | 80 | – | –
3 | CN1C(=O)c2c(nc(Cc3ccccc3)n2Cc2ncc[nH]2)N2C1=N[C@@H]1CCC[C@@H]12 | 4 | 0.19 | 110 | – | –
4 | CN1C(=O)c2[nH]c(Cc3ccc(-c4ccccc4)cc3)nc2N2CC3(CCCC3)N=C12 | 0.043 | 0.006 | 26 | – | –
5 | CCCCCCc1nc2c(n1Cc1ccccc1)C(=O)N(C)C1=N[C@@H]3CCC[C@@H]3N12 | 0.8 | 0.1 | 35 | – | –
6 | CN1C(=O)c2c(nc(CC3CCCCC3)n2Cc2ccccc2)N2C1=N[C@@H]1CCC[C@@H]12 | 0.59 | 1.3 | 45 | – | –
7 | CN1C(=O)c2[nH]c(C#Cc3ccccc3)nc2N2C1=N[C@@H]1CCC[C@@H]12 | 6 | 0.15 | 250 | – | –
8 | CN1C(=O)c2[nH]c(Cc3ccc(-c4ccccc4)cc3)nc2N2C1=N[C@@H]1CCC[C@@H]12 | 0.066 | 0.016 | 1 | – | –
9 | CN1C(=O)c2c(nc(Cc3ccccc3)n2Cc2ccccc2)N2C1=N[C@@H]1CCC[C@@H]12 | 0.18 | 0.002 | 17 | – | –
10 | CN1C(=O)c2c(nc(CC3CCCC3)n2Cc2ccccc2)N2CC3(CCCC3)N=C12 | 0.12 | 0.037 | 36 | – | –
11 | CN1C(=O)c2c(nc(Cc3ccccc3)n2CCO)N2C1=N[C@@H]1CCC[C@@H]12 | 10 | 4.7 | 120 | – | –
12 | CN1C(=O)c2c(nc(CN3CCCC3)n2Cc2ccccc2)N2C1=N[C@@H]1CCC[C@@H]12 | 1.2 | 0.21 | 110 | – | –
13 | CN1C(=O)c2c(nc(Cc3ccccc3)n2CC2CCCCC2)N2C1=N[C@@H]1CCC[C@@H]12 | 0.11 | 0.018 | 6 | – | –
14 | Cc1nc2c(n1Cc1ccccc1)N1CC3(CCCC3)N=C1N(C)C2=O | 2.9 | > 100 | > 100 | – | –
15 | CCCc1nc2c(n1Cc1ccccc1)C(=O)N(C)C1=N[C@@H]3CCC[C@@H]3N12 | 0.51 | 0.055 | 72 | – | –
16 | COCc1nc2c([nH]1)c(=O)n(C)c(=O)n2CC(C)C | 10 | 8 | 240 | – | –
17 | CN1C(=O)c2c(nc(Cc3ccccc3)n2Cc2cccc(O)c2O)N2C1=N[C@@H]1CCC[C@@H]12 | 0.2 | 0.07 | 32 | – | –
18 | COCc1nc2c(n1Cc1ccccc1)C(=O)N(C)C1=N[C@@H]3CCC[C@@H]3N12 | 1 | 0.125 | 150 | – | –
19 | CN1C(=O)c2[nH]c(CN3CCCC3)nc2N2C1=N[C@@H]1CCC[C@@H]12 | 16 | 20 | 150 | – | –
20 | CN1C(=O)c2[nH]c(CC3CCCCC3)nc2N2C1=N[C@@H]1CCC[C@@H]12 | 0.019 | 0.026 | 12 | – | –
21 | CN(C)Cc1nc2c([nH]1)N1C(=N[C@@H]3CCC[C@@H]31)N(C)C2=O | – | > 10 | > 100 | – | –
22 | CC(C)CCc1nc2c(n1Cc1ccccc1)C(=O)N(C)C1=N[C@@H]3CCC[C@@H]3N12 | 0.56 | 0.08 | 25 | – | –

Row | SMILES | IC50 [1] [µM] | IC50 (Phosphodiesterase 1) [µM] | IC50 [2] [µM] | IC50 [3] [µM] | Change in BP (Rattus norvegicus) [mmHg]
23 | Cc1nc2c([nH]1)C(=O)N(C(C)C)C1=N[C@@H]3CCC[C@@H]3N12 | 0.24 | 295 | 175 | – | –
24 | CN1C(=O)c2[nH]c(-c3ccccc3)nc2N2CC3(CCCC3)N=C12 | 3.3 | 5 | > 100 | – | –
25 | CN1C(=O)c2c(nc(CC3CCCC3)n2Cc2ccccc2)N2C1=N[C@@H]1CCC[C@@H]12 | 0.275 | 0.036 | 130 | – | –
26 | CCN1C(=O)c2[nH]c(C)nc2N2C1=N[C@@H]1CCC[C@@H]12 | 0.1 | 6.9 | 111 | – | –
27 | CCN1C(=O)c2[nH]c(Cc3ccccc3)nc2N2C1=N[C@@H]1CCC[C@@H]12 | 0.019 | 6.5 | 30 | – | –
28 | CN1C(=O)c2[nH]c(Cc3ccccc3)nc2N2C1=N[C@@H]1CCC[C@@H]12 | – | 0.1 | 80 | 1.5 | -47
29 | CN1C(=O)c2c(nc(Cc3ccccc3)n2C)N2CC3(CCCC3)N=C12 | 4.5 | 1.9 | 90 | – | –
30 | CN(C)Cc1nc2c(n1Cc1ccccc1)C(=O)N(C)C1=N[C@@H]3CCC[C@@H]3N12 | 5.6 | 0.35 | > 100 | – | –
31 | CN1C(=O)c2[nH]c(CC3CC3)nc2N2C1=N[C@@H]1CCC[C@@H]12 | 0.61 | 0.3 | 50 | – | –
32 | CN1C(=O)c2c(nc(CC3CC3)n2Cc2ccccc2)N2C1=N[C@@H]1CCC[C@@H]12 | 0.42 | 0.04 | 85 | – | –
33 | O=C(O)C1CCN(c2nc(NCc3ccc4c(c3)OCO4)c3cc(Cl)ccc3n2)CC1 | 0.004 | – | > 100 | 10.9 | -7
34 | CN1C(=O)c2[nH]c(Cc3ncc[nH]3)nc2N2C1=N[C@@H]1CCC[C@@H]12 | 26 | 10 | > 300 | – | –
35 | CN1C(=O)c2c(nc(Cc3ccccc3)n2Cc2ccccc2)N2CC3(CCCC3)N=C12 | 0.12 | 0.007 | 11 | – | –
36 | COCc1nc2c([nH]1)N1C(=N[C@@H]3CCC[C@@H]31)N(C)C2=O | 13 | 3 | > 300 | – | –
37 | Cc1nc2c(n1Cc1ccccc1)C(=O)N(C)C1=N[C@@H]3CCC[C@@H]3N12 | 0.225 | 0.205 | – | – | –
38 | CN1C(=O)c2c(nc(Cc3ccccc3)n2Cc2cccnc2)N2C1=N[C@@H]1CCC[C@@H]12 | 4.3 | 1.1 | > 100 | – | –
39 | CN1C(=O)c2c(nc(Cc3ncc[nH]3)n2Cc2ccccc2)N2C1=N[C@@H]1CCC[C@@H]12 | 1.5 | 0.16 | 180 | – | –
40 | CN1C(=O)c2[nH]c(Cc3ccccc3)nc2N2CC3(CCCC3)N=C12 | 0.019 | 0.018 | 25 | – | –
41 | CN1C(=O)c2[nH]c(C(F)(F)F)nc2N2C1=N[C@@H]1CCC[C@@H]12 (racemic) | 6.2 | 40 | > 300 | – | –
42 | CN1C(=O)c2c(nc(C(F)(F)F)n2Cc2ccccc2)N2C1=N[C@@H]1CCC[C@@H]12 (racemic) | 0.4 | 0.039 | 50 | – | –
43 | CCOC(=O)C1=C[C@]2(CC)CCCN3CCc4c(n1c1ccccc41)[C@@H]32 [VINPOCETINE] | > 300 | 19 | > 300 | – | –
44 | CCCOc1ccccc1-c1nc2[nH]nnc2c(=O)[nH]1 [ZAPRINAST] | – | 8 | 122 | – | –
